Measurements: ChEMBL document CHEMBL4680236, “Design, synthesis and structure-activity relationships of novel 15-membered macrolides: Quinolone/quinoline-containing sidechains tethered to the C-6 position of azithromycin acylides” (Eur J Med Chem, 2020)
≈ marks a conversion by molar mass, not a printed value.

Assays:
[1] = tested on: Streptococcus pneumoniae; assay: Antibacterial activity against Erythromycin-susceptible Streptococcus pneumoniae ATCC 49619 assessed as reduction in microbial growth; format: functional
[2] = tested on: Streptococcus pneumoniae; assay: Bactericidal activity against Erythromycin-susceptible Streptococcus pneumoniae ATCC 49619; format: functional
In short: (§1)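 Bacteria were exposed to 1- to 8-fold MIC of the sample, then transferred to fresh medium without antibacterial. After further incubation, colonies were counted. MBC was taken as the lowest concentration giving a >3 log10 reduction in colony number.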

[3] = tested on: Streptococcus pneumoniae; assay: Ratio of MBC to MIC against Erythromycin-susceptible Streptococcus pneumoniae ATCC 49619; format: functional
[4] = tested on: Streptococcus pneumoniae; assay: Antibacterial activity against penicillin-susceptible Streptococcus pneumoniae PU09 harboring mef gene assessed as reduction in microbial growth; format: functional
[5] = tested on: Streptococcus pneumoniae; assay: Bactericidal activity against penicillin-susceptible Streptococcus pneumoniae PU09 harboring mef gene; format: functional
In short: (§2)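 Bacteria were exposed to 1- to 8-fold their MIC of test sample, then transferred to fresh culture medium without antibacterial compound and incubated for the required time. Colonies were then counted. MBC is the lowest concentration giving a reduction in colony number of >3 Log₁₀.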

[6] = tested on: Streptococcus pneumoniae; assay: Ratio of MBC to MIC against penicillin-susceptible Streptococcus pneumoniae PU09; format: functional
[7] = tested on: Streptococcus pneumoniae; assay: Antibacterial activity against MLSB-resistant Streptococcus pneumoniae 07P390 harboring ermB gene assessed as reduction in microbial growth; format: functional
[8] = tested on: Streptococcus pneumoniae; assay: Bactericidal activity against MLSB-resistant Streptococcus pneumoniae 07P390 harboring ermB gene assessed as reduction in microbial growth; format: functional; in short: as §2
[9] = tested on: Streptococcus pneumoniae; assay: Ratio of MBC to MIC against MLSB-resistant Streptococcus pneumoniae 07P390 harboring ermB; format: functional
[10] = tested on: Staphylococcus aureus; assay: Antibacterial activity against MLSB/methicillin/ciprofloxacin-resistant Staphylococcus aureus PU32 harboring ermA gene assessed as reduction in microbial growth; format: functional
[11] = tested on: Staphylococcus aureus; assay: Bactericidal activity against MLSB/methicillin/ciprofloxacin-resistant Staphylococcus aureus PU32 harboring ermA gene; format: functional; in short: as §2
[12] = tested on: Staphylococcus aureus; assay: Ratio of MBC to MIC against MLSB/methicillin/ciprofloxacin-resistant Staphylococcus aureus PU32 harboring ermA gene; format: functional
[13] = tested on: Staphylococcus aureus; assay: Antibacterial activity against MLSB/methicillin-resistant Staphylococcus aureus 15B196 assessed as reduction in microbial growth; format: functional
[14] = tested on: Staphylococcus aureus; assay: Bactericidal activity against MLSB/methicillin-resistant Staphylococcus aureus 15B196; format: functional; in short: as §2
[15] = tested on: Staphylococcus aureus; assay: Ratio of MBC to MIC against MLSB/methicillin-resistant Staphylococcus aureus 15B196; format: functional
[16] = tested on: Haemophilus influenzae; assay: Antibacterial activity against azithromycin-susceptible Haemophilus influenzae ATCC 49247 assessed as reduction in microbial growth; format: functional
[17] = tested on: Haemophilus influenzae; assay: Bactericidal activity against azithromycin-susceptible Haemophilus influenzae ATCC 49247; format: functional; in short: as §1
[18] = tested on: Haemophilus influenzae; assay: Ratio of MBC to MIC against azithromycin-susceptible Haemophilus influenzae ATCC 49247; format: functional
[19] = tested on: Staphylococcus aureus; assay: Antibacterial activity against MLSB/methicillin/ciprofloxacin-resistant Staphylococcus aureus PU32 harboring ermA gene assessed as reduction in microbial growth relative to ciprofloxacin; format: functional
[20] = tested on: Staphylococcus aureus; assay: Antibacterial activity against MLSB/methicillin-resistant Staphylococcus aureus 15B196 assessed as reduction in microbial growth relative to ciprofloxacin; format: functional
[21] = tested on: Haemophilus influenzae; assay: Antibacterial activity against azithromycin-susceptible Haemophilus influenzae ATCC 49247 assessed as reduction in microbial growth relative to ciprofloxacin; format: functional
[22] = target: DNA gyrase (Escherichia coli, UniProt P0AES4+P0AES6); assay: Inhibition of Escherichia coli DNA gyrase using relaxed DNA as substrate incubated for 15 mins by ethidium bromide-based agarose gel electrophoresis; format: protein-complex assay
In short: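 Supercoiling assay with relaxed pBR322 (0.3 µg), made by treating negatively supercoiled pBR322 with E. coli topoisomerase I, and 1 unit E. coli gyrase. Buffer: 50 mM Tris-HCl pH 8.0, 10 mM MgCl2, 100 mM potassium glutamate, 10 mM DTT, 50 µg/mL BSA, 1 mM ATP. Run 37 °C, 15 min, stopped with 25 mM EDTA. IC50 in µM.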

[23] = target: T1, DNA gyrase (Escherichia coli) (UniProt P0AES6+P0AES4); assay: Poison activity at Escherichia coli DNA gyrase assessed as stabilization of DNA cleavage complex by measuring linear plasmid DNA formation using supercoiled pBR322 incubated for 15 mins by electrophoresis relative to ciprofloxacin; format: protein-complex assay
In short: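 Cleavage assay with 0.3 µg supercoiled pBR322 and 10 units E. coli gyrase. Buffer: 50 mM Tris-HCl pH 8.0, 10 mM MgCl2, 10 mM DTT, 50 µg/mL BSA, 1 mM ATP, 5 µg/mL tRNA; 37 °C, 15 min. Then 1% SDS for 5 min, then 25 mM EDTA plus 100 µg/mL proteinase K for 30 min. Phenol/chloroform extraction, then 1.2% agarose with ethidium bromide.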

[24] = tested on: Escherichia coli; assay: Antibacterial activity against Escherichia coli BW25113 depletion of toIC efflux gene assessed as reduction in microbial growth; format: functional
[25] = tested on: Escherichia coli; assay: Antibacterial activity against Escherichia coli JW5503-1 depletion of toIC efflux gene assessed as reduction in microbial growth; format: functional
[26] = tested on: Escherichia coli; assay: Antibacterial activity against Escherichia coli JW5503-KanS depletion of toIC efflux gene assessed as reduction in microbial growth; format: functional
[27] = target: T1, DNA gyrase (Escherichia coli); conditions: time 15.0 min
[28] = tested on: Staphylococcus epidermidis; assay: Antibacterial activity against methicillin-susceptible Staphylococcus epidermidis ATCC 12228 assessed as reduction in microbial growth; format: functional
[29] = tested on: Staphylococcus epidermidis; assay: Antibacterial activity against methicillin-resistant Staphylococcus epidermidis 16-5 assessed as reduction in microbial growth; format: functional
[30] = tested on: Staphylococcus aureus; assay: Antibacterial activity against methicillin-susceptible Staphylococcus aureus ATCC 29213 assessed as reduction in microbial growth; format: functional
[31] = tested on: Staphylococcus aureus; assay: Antibacterial activity against methicillin-resisitant Staphylococcus aureus 16-30 assessed as reduction in microbial growth; format: functional
[32] = tested on: Escherichia coli; assay: Antibacterial activity against ESBL negative Escherichia coli 16-7 assessed as reduction in microbial growth; format: functional
[33] = tested on: Escherichia coli; assay: Antibacterial activity against ESBL positive Escherichia coli 16-1 assessed as reduction in microbial growth; format: functional
[34] = tested on: Escherichia coli; assay: Antibacterial activity against NDM-1 producing Escherichia coli […] assessed as reduction in microbial growth; format: functional
[35] = tested on: Klebsiella pneumoniae; assay: Antibacterial activity against NDM-1 producing Klebsiella pneumoniae ATCC BAA-2146 assessed as reduction in microbial growth; format: functional
[36] = tested on: Klebsiella pneumoniae; assay: Antibacterial activity against ESBL producing Klebsiella pneumoniae 16-14 assessed as reduction in microbial growth; format: functional
[37] = tested on: Enterococcus faecalis; assay: Antibacterial activity against vancomycin-susceptible Enterococcus faecalis ATCC 29212 assessed as reduction in microbial growth; format: functional
[38] = tested on: Acinetobacter baumannii; assay: Antibacterial activity against Acinetobacter baumannii ATCC 19606 assessed as reduction in microbial growth; format: functional; conditions: ATCC 19606 = CIP 70.34 = JCM 6841
[39] = tested on: Enterobacter cloacae; assay: Antibacterial activity against Enterobacter cloacae ATCC 43560 assessed as reduction in microbial growth; format: functional
[40] = tested on: Klebsiella aerogenes; assay: Antibacterial activity against Enterobacter aerogenes ATCC 13048 assessed as reduction in microbial growth; format: functional
[41] = tested on: Shigella; assay: Antibacterial activity against Shigella ATCC 12022 assessed as reduction in microbial growth; format: functional
[42] = tested on: Pseudomonas aeruginosa; assay: Antibacterial activity against Pseudomonas aeruginosa ATCC 27853 assessed as reduction in microbial growth; format: functional
[43] = tested on: Enterococcus faecium; assay: Antibacterial activity against vancomycin-resistant Enterococcus faecium ATCC 700221 assessed as reduction in microbial growth

Row | Compound | MIC [1] [µg/mL] | MBC [2] [µg/mL] | Ratio [3] | MIC [4] [µg/mL] | MBC [5] [µg/mL] | Ratio [6] | MIC [7] [µg/mL] | MBC [8] [µg/mL] | Ratio [9] | MIC [10] [µg/mL] | MBC [11] [µg/mL] | Ratio [12] | MIC [13] [µg/mL] | MBC [14] [µg/mL] | MIC [16] [µg/mL] | MBC [17] [µg/mL] | Ratio [18] | fold change (FC) [19] | fold change (FC) [20] | fold change (FC) [21] | also measured
1 | CC[C@H]1OC(=O)[C@H](C)[C@@H](OC(=O)Cc2ccccn2)[C@H](C)[C@@H](O[C@@H]2O[C@H](C)C[C@H](N(C)C)[C@H]2O)[C@](C)(OC(=O)CCN2CCN(c3cc4c(cc3F)c(=O)c(C(=O)O)cn4C3CC3)CC2)C[C@@H](C)CN(C)[C@H](C)[C@@H](O)[C@]1(C)O | 0.125 | 0.25 (≈ 0.228 µM) | 2 | 2 | 4 (≈ 3.65 µM) | 2 | 4 | 32 | 8 | 16 | > 128 | >8 | 16 | 128 (≈ 117 µM) | 0.25 | 0.25 (≈ 0.228 µM) | 1 | 0.076 | 9.7 | 19 | Ratio [15]: 8; IC50 [22]: 44.1 µM; Activity [23]: 28%; MIC [24]: 4 µg/mL; MIC [25]: 1 µg/mL; MIC [26]: 1 µg/mL; EC [27]: 69.5 µM
2 | CC[C@H]1OC(=O)[C@H](C)[C@@H](OC(=O)Cc2ccccn2)[C@H](C)[C@@H](O[C@@H]2O[C@H](C)C[C@H](N(C)C)[C@H]2O)[C@](C)(OC(=O)CCNCCCNc2cc3c(=O)c(C(=O)O)cn(C4CC4)c3cc2Cl)C[C@@H](C)CN(C)[C@H](C)[C@@H](O)[C@]1(C)O | 0.125 | 0.125 (≈ 0.114 µM) | 1 | 1 | 1 (≈ 0.909 µM) | 1 | 1 | > 8 | >8 | 8 | > 64 | >8 | > 256 | – | 16 | 64 (≈ 58.2 µM) | 4 | – | – | – | MIC [28]: 4 µg/mL; MIC [29]: > 64 µg/mL; MIC [30]: 8 µg/mL; MIC [31]: > 64 µg/mL; MIC [32]: 64 µg/mL; MIC [33]: 32 µg/mL; MIC [34]: 64 µg/mL; MIC [35]: > 64 µg/mL; MIC [36]: 64 µg/mL; MIC [37]: 8 µg/mL; MIC [38]: > 64 µg/mL; MIC [39]: 64 µg/mL; MIC [40]: 64 µg/mL; MIC [41]: 16 µg/mL; MIC [42]: > 64 µg/mL; MIC [43]: > 64 µg/mL
3 | CC[C@H]1OC(=O)[C@H](C)[C@@H](OC(=O)Cc2ccccn2)[C@H](C)[C@@H](O[C@@H]2O[C@H](C)C[C@H](N(C)C)[C@H]2O)[C@](C)(OC(=O)CCNCCC#Cc2cnc3ccccc3c2)C[C@@H](C)CN(C)[C@H](C)[C@@H](O)[C@]1(C)O | 0.062 | 0.125 (≈ 0.13 µM) | 2 | 1 | 1 (≈ 1.04 µM) | 1 | 0.5 | > 4 | >8 | 1 | > 8 | >8 | 128 | > 256 | 2 | 4 (≈ 4.17 µM) | 2 | 0.0054 | 88 | 172 | MIC [28]: 0.25 µg/mL; MIC [29]: > 64 µg/mL; MIC [30]: 1 µg/mL; MIC [31]: > 64 µg/mL; MIC [32]: 8 µg/mL; MIC [33]: 8 µg/mL; MIC [34]: 8 µg/mL; MIC [35]: 32 µg/mL; MIC [36]: 16 µg/mL; MIC [37]: 1 µg/mL; MIC [38]: > 64 µg/mL; MIC [39]: 32 µg/mL; MIC [40]: 32 µg/mL; MIC [41]: 8 µg/mL; MIC [42]: > 64 µg/mL; MIC [43]: > 64 µg/mL
